The values that follow come from article PMC8526398 (Bioorganic & medicinal chemistry letters, 2021).

The subject of one series is EGFR/GRB2 PPI. The following applies: cited from earlier work.
Series [1] is described as follows: Parallel artificial membrane permeability assay. It counts as in vitro ADME. The settings on record: PAMPA, 1% egg lecithin in n-dodecane. The gist of the method:
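Artificial membrane of 1% egg lecithin in n-dodecane. Test compound at 500 μM added to the donor side; incubated 5 h at room temperature. Compound in the receiving solution quantified by HPLC. Percent transport (%T) and apparent permeability coefficient (Papp, cm·s−1) calculated from previously reported equations; values given with SD.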

The target of series [2] is full-length human GRB2 (EGFR/GRB2 PPI) (Homo sapiens, UniProt P62993). It counts as binding.

Structures are written as SMILES. Where only a bound is given, the exact number is not on record here.

full-length human GRB2 (EGFR/GRB2 PPI), sequence (P62993 whole entry): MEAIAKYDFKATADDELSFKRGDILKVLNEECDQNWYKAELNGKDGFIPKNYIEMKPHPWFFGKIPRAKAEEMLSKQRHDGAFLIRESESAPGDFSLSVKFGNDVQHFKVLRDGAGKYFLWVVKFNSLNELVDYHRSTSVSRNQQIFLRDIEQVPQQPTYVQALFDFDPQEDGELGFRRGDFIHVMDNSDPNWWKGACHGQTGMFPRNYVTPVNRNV

For the compound `CC(=O)N[C@@H](Cc1ccc(OP(=O)(O)O)cc1)C(=O)NC1(C(=O)N[C@@H](CC(N)=O)C(=O)NCCCc2cccc3ccccc23)CCCCC1` [Compound 2], the “IC50 relative to compound 1” value in the series on EGFR/GRB2 PPI is given as “two orders of magnitude lower than 1”.

Take `NC(=O)C[C@@H]1NC(=O)C2(CCCCC2)NC(=O)C[C@@H](c2ccc(CP(=O)(O)O)cc2)/C=C/C[C@@H](Cc2cccc3ccccc23)CNC1=O` [Compound 3]: in series [1], the “permeability through the artificial membrane (in words)” value was “poor permeability”. Regarding `NC(=O)C[C@@H]1NC(=O)C2(CCCCC2)NC(=O)[C@@H](CC(=O)O)[C@@H](c2ccc(CP(=O)(O)O)cc2)/C=C/C[C@@H](Cc2cccc3ccccc23)CNC1=O` [Compound 4], in the series with EGFR/GRB2 PPI, the IC50 was 2 nM. `COC(=O)Cc1ccc([C@H]2/C=C/C[C@@H](Cc3cccc4ccccc34)CNC(=O)[C@H](CC(N)=O)NC(=O)C3(CCCCC3)NC(=O)C2)cc1` [Compound 8] showed an inhibition constant Ki in series [2] above 20000 nM. On to `NC(=O)C[C@@H]1NC(=O)C2(CCCCC2)NC(=O)C[C@@H](c2ccc(CC(=O)O)cc2)/C=C/C[C@@H](Cc2cccc3ccccc23)CNC1=O` [Compound 7], for which, in series [1], the “permeability through the artificial membrane (in words)” value is on record as “good permeability”.
